# Laboratory results as given in paper PMC11607638 (The FASEB Journal, 2024).
# Where two headings read alike, the source gives them in different places. Square brackets hold non-standard residues; d marks the D form. Ends that are not written are not given here. sY = N[C@@H](Cc1ccc(OS(=O)(=O)O)cc1)C(=O)O
# Experiments:
# SK receptor gene SKR [1] = experiment: Fura-2 calcium imaging in perifused SKR-CHO-K1 cells; type: cell-based, Aedes aegypti; settings: for Reversibility of stimulation upon wash-out in perifused SKR-CHO-K1 cells: Figures 4, 5, 6; for Onset (lag time) of cytosolic calcium oscillations in SKR-CHO-K1 cells: at lower concentrations, Figures 4 and 5
# Summary of the method: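 CHO-K1 cells at 80–90% confluency were transfected in serum-free medium with pcDNA3.1(+)-SKR using jetPRIME for 24–36 h. Cells were loaded with Fura-2AM (10 µM, 50 min, 37 °C), attached to coated coverslips and perifused in HEPES buffer, pH 7.4. The 340/380 nm excitation ratio was recorded per single cell. Peptides used: SK1 300 pM–30 nM, SK2 3 nM ± devazepide 10 nM, CCK 1–100 nM. Peak area above baseline per 10 min; mean ± SEM, t-test.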
# [2] = system: mammalian cholecystokinin 1 receptor (CCK1R); experiment: Fura-2 calcium imaging in isolated rat pancreatic acini; type: cell-based; settings: CCK 10 pM
# Summary of the method: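 Acini came from male Sprague-Dawley rats (250–450 g) by collagenase P digestion (0.2 g/L, 2 × 10 min, 37 °C) in HEPES-buffered saline, pH 7.4. They were loaded with Fura-2AM (10 µM, 30 min) and attached to Cell-Tak- or Matrix-Gel-coated coverslips in a perifusion chamber. The buffer was the same minus BSA, amino acids and trypsin inhibitor. Fluorescence was excited alternately at 340/380 nm and the ratio recorded over time.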
# SK receptor gene SKR [3] = experiment: qPCR of SKR mRNA in mosquito head after peptide injection; type: in vivo, Aedes aegypti; settings: after blood feeding 24 h after injection
# Aedes aegypti [4] = experiment: Blood-feeding time course after thoracic peptide injection; type: in vivo; settings: Figure 3C
# Summary of the method: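 Females were given 1 µL thoracic injections of DEPC water, SK1, SK2 (200 µM) or SK1+SK2 (100 µM each, final), then kept in separate cages for 24 h, 20 per group, and offered blood. Feeding was counted as complete when a mosquito stopped and no longer moved actively. Completed feeders were recorded every 10 min until all had fed; run in triplicate.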
# CHO-K1 cells = experiment: Fura-2 calcium imaging in un-transfected parental CHO-K1 cells; type: cell-based, Chinese hamster; settings: 30 nM
# Summary of the method: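 Un-transfected CHO-K1 cells were grown in DMEM/F12 with 10% FBS, then loaded with Fura-2AM (10 µM, 50 min, 37 °C) and perifused on coated coverslips. They were exposed to SK1 or SK2 at 30 nM. Cytosolic calcium was followed as the 340/380 nm excitation ratio in single cells.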
# SK gene SK = experiment: qPCR of SK mRNA in mosquito head after peptide injection; type: in vivo, Aedes aegypti; settings: after blood feeding 24 h after injection
# [5] = Body weight of female mosquitoes after injection; type: in vivo, Aedes aegypti; settings: for Pre-blood meal body weight among groups: DEPC water, SK2 100 μM, SK2 + proglumide (Figure 3F left)
# Summary of the method: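 Females 3 days post-eclosion were starved 12 h, given a 1 µL thoracic injection, and starved a further 24 h. They were weighed on a balance immediately before the blood meal, 30 per group.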
# Aedes aegypti [6] = experiment: Blood meal size after thoracic peptide injection; type: in vivo; settings: 24 h
# Summary of the method: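 Females 3 days post-eclosion, starved 12 h before and 24 h after a 1 µL thoracic injection, then blood-fed. Each mosquito was weighed before and after the meal, and intake was taken as the weight difference. SK2 was given at 50, 100 or 150 pmol/µL against DEPC water, 30 per group. For reversal, SK2 100 µM plus proglumide 14 mM (final, 1:1 mix) was injected and intake weighed 24 h later.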
molecule,measurement,setting,value
"CCK: sulfated cholecystokinin octapeptide (CCK), Tocris Cookson #1166 (D[sY]MGWMDF-NH2; UniProt P06307 96-103, looked up) [reference compound]",Calcium response in SKR-CHO-K1 cells,SK receptor gene SKR [1]; CCK 1 nM,no effect
same,Calcium response in SKR-CHO-K1 cells,SK receptor gene SKR [1]; CCK 10 nM and 100 nM,clear calcium increases
same,Reversibility of stimulation upon wash-out in perifused SKR-CHO-K1 cells,SK receptor gene SKR [1],readily washed out
same,Efficiency of activating SKR compared with mosquito peptide SK2,"SK receptor gene SKR [1]; SKR-CHO-K1, Figure 6",probably less efficiently than the mosquito peptide SK2
same,Calcium response in rat pancreatic acini,[2],robust calcium oscillations
FDDY(SO3H)GHMRF [SK1],SKR mRNA expression vs DEPC water control,SK receptor gene SKR [3],No difference
same,Reversibility of stimulation upon wash-out in perifused SKR-CHO-K1 cells,SK receptor gene SKR [1],long‐lasting even after wash‐out
same,Calcium response in SKR-CHO-K1 cells,SK receptor gene SKR [1]; SK1 300 pM,did not elicit any change in calcium levels
same,Calcium response in SKR-CHO-K1 cells,"SK receptor gene SKR [1]; SK1 at 1, 3, 10, and 30 nM (all)",robust calcium spikes
same,Onset (lag time) of cytosolic calcium oscillations in SKR-CHO-K1 cells,SK receptor gene SKR [1],significant lag time
same,EC50,"SK receptor gene SKR [1]; read-out: EC50, calcium spikes (area under the peaks above baseline, per 10 min), SK1, SKR-CHO-K1, Fura-2 F340/F380, monophasic dose-response, N = 5-7",1.18 nM
same,"Prolongation of feeding, comparison with SK2 at same concentration",Aedes aegypti [4]; SK1 200 μM,significantly less active
same,Calcium response in parental CHO-K1 cells,CHO-K1 cells,no effect
same,SK mRNA expression vs DEPC water control,SK gene SK,decrease significantly
GGEGEQFDDY(SO3H)GHMRF [SK2],SKR mRNA expression vs DEPC water control,SK receptor gene SKR [3],No difference
same,Reversibility of stimulation upon wash-out in perifused SKR-CHO-K1 cells,SK receptor gene SKR [1],long‐lasting even after wash‐out
same,Calcium response in SKR-CHO-K1 cells,SK receptor gene SKR [1]; SK2 100 pM,did not stimulate any increases in calcium concentration
same,Calcium response in SKR-CHO-K1 cells,SK receptor gene SKR [1]; SK2 3 nM alone (parallel to antagonist experiment),strong calcium oscillations
same,Calcium response in SKR-CHO-K1 cells,"SK receptor gene SKR [1]; SK2 at 300 pM, 1, 3, 10, and 30 nM (all)",lasting calcium oscillations
same,Onset (lag time) of cytosolic calcium oscillations in SKR-CHO-K1 cells,SK receptor gene SKR [1],significant lag time
same,EC50,"SK receptor gene SKR [1]; read-out: EC50, calcium oscillations (areas under the peak above baseline per 10 min), SK2, SKR-CHO-K1, Fura-2 F340/F380, N = 5-8",0.251 nM
same,"Prolongation of time to complete a blood meal, vs DEPC water and among peptides","Aedes aegypti [4]; SK1, SK2 at 200 μM, SK1 + SK2 at 100 μM each",stronger prolongation than SK1
same,Calcium response in parental CHO-K1 cells,CHO-K1 cells,no effect
same,SK mRNA expression vs DEPC water control,SK gene SK,decrease significantly
same,Pre-blood meal body weight among groups,[5],No difference
same,Body weight after injection at different doses,"[5]; SK2 50, 100, 150 μM (Figure 3E left)",no changes in body weight
same,Blood intake vs control,"Aedes aegypti [6]; SK2 50 μM (50 pmol in 1 μL), thoracic injection, 30 per group",no significant difference
"CN1C(=O)[C@@H](NC(=O)c2cc3ccccc3[nH]2)N=C(c2ccccc2)c2ccccc21 [devazepide, reference compound]",Block of SK2-induced calcium increases in SKR-CHO-K1 cells (antagonism),SK receptor gene SKR [1]; devazepide 10 nM + SK2 3 nM,no longer induced any calcium increases
"NCCc1ccc(O)c(O)c1 [dopamine, reference compound]",Calcium response in SKR-CHO-K1 cells,SK receptor gene SKR [1]; dopamine 1 mM,no effect
CCCN(CCC)C(=O)C(CCC(=O)O)NC(=O)c1ccccc1 (centres unmarked) [proglumide],Pre-blood meal body weight among groups,[5],No difference
same,Blood intake after mixed injection vs DEPC water control,"Aedes aegypti [6]; proglumide 14 mM + SK2 100 μM, 1 μL",no significant difference
same,Blood intake after mixed injection vs single injection of SK2 at 100 μM,"Aedes aegypti [6]; proglumide 14 mM + SK2 100 μM, 1 μL, ****p < .0001 (Figure 3F)",higher
